# Source: publication PMC3288537 (ACS Chemical Biology, 2011)
# Where “and” joins values, the source holds several entries; their conditions need not be identical. Identical values can stand only once.
# What was measured:
# [1] = Serum concentration in mice after i.p. injection; assay type: in vivo; conditions: i.p. 3 mg/kg
# In short: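 Mice dosed i.p. at 3 mg/kg with test compound. Blood serum collected 5, 20, 60 and 120 min after injection for measurement of compound concentration.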
# STEP = target: T1, STEP (Homo sapiens, UniProt P54829); experiment: Dose-response OMFP phosphatase assay, STEP; assay type: biochemical; conditions: read-out: IC50 STEP; OMFP substrate
# T1 sequence (P54829 1-565): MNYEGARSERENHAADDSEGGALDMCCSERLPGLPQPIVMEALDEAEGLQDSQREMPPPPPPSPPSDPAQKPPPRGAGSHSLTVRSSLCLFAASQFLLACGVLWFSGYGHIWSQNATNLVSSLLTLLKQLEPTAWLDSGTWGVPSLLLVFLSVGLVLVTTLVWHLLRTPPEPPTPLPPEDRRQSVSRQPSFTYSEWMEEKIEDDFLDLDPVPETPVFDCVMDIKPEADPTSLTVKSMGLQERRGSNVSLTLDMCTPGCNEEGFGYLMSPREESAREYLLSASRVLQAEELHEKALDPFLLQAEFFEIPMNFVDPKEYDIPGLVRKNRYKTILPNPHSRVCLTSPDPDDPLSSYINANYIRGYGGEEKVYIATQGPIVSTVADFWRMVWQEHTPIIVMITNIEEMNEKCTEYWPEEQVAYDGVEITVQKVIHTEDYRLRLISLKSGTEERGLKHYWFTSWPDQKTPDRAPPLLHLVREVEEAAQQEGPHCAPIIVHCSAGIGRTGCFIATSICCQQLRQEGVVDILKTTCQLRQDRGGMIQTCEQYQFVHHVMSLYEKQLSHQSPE
# SHP1 = SHP1 (Homo sapiens, UniProt P29350); experiment: Dose-response OMFP phosphatase assay, SHP1; assay type: biochemical; conditions: read-out: IC50 SHP1; OMFP substrate
# In short: (§1)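 Ten-point 2-fold dilution series of test compound prepared in DMSO. Fluorescence (ex 485/em 528 nm) read in kinetic mode over 10 min; progress-curve slopes taken as activity. IC50 by nonlinear regression (sigmoidal, variable slope).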
# Tissue concentration = assay type: in vivo, C57B6 mice; conditions: mice
# HePTP = target: T2, HePTP (Homo sapiens, UniProt P35236); experiment: Dose-response OMFP phosphatase assay, HePTP; assay type: biochemical
# T2 sequence (P35236 1-360): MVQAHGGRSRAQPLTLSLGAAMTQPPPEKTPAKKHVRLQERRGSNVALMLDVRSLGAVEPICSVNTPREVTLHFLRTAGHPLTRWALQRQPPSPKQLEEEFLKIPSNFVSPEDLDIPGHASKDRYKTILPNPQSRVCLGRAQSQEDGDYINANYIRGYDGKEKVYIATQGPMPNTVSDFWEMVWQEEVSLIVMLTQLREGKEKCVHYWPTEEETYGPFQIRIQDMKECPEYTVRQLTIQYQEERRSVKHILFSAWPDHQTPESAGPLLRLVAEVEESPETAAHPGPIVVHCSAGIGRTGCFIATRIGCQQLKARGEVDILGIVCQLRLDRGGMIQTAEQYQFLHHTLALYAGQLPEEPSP
# LYP = target: T3, LYP (Homo sapiens, UniProt Q9Y2R2); experiment: Dose-response OMFP phosphatase assay, LYP; assay type: biochemical; conditions: read-out: IC50 LYP; OMFP substrate
# T3 sequence (Q9Y2R2 1-807): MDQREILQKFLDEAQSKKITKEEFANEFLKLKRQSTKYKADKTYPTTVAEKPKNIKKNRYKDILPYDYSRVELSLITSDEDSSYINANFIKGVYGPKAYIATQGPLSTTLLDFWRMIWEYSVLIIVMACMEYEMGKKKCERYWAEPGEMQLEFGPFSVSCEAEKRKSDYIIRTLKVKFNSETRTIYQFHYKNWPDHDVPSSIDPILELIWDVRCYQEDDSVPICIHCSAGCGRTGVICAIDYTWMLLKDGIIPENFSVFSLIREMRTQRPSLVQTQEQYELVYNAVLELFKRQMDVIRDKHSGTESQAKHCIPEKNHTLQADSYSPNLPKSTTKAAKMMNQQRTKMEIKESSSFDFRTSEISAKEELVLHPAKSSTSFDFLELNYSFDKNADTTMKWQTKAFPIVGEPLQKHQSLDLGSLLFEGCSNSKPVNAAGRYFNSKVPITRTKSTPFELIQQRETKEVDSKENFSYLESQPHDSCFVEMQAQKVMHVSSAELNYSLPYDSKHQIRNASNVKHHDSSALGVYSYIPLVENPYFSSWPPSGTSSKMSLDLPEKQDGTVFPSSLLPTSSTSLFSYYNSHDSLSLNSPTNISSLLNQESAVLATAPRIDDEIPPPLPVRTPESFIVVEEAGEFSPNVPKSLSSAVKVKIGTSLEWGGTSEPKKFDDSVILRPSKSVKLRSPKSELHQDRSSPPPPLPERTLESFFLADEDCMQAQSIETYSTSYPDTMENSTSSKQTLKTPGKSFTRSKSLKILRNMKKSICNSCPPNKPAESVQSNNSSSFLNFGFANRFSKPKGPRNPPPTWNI
# [2] = system: ERK1/2 and p38 phosphorylation in splenocytes; experiment: Immunoblot of phosphorylation levels in spleen of mice injected i.p.; assay type: in vivo, C57B6 mice; conditions: mouse spleen, doses and time points used
# In short: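 C57B6 mice given test compound i.p. at 3 or 5 mg kg-1, or vehicle; spleens taken 3 h or 6 h later (3 mice per dose and time). Spleen sonicated in Tris pH 7.4 buffer with phosphatase and protease inhibitors; 800 × g supernatant used. Blotted for pS473-AKT, pS23-HePTP, pERK1/2 and pp38, normalised to total protein then GAPDH. ANOVA/Tukey or t-test.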
# LAR = LAR (Homo sapiens, UniProt P10586); experiment: Dose-response OMFP phosphatase assay, LAR; assay type: biochemical; conditions: read-out: IC50 LAR; OMFP substrate
# In short: as §1
# HePTP H237A mutant = target: T4, HePTP H237A mutant (Homo sapiens, UniProt P35236, H258A); experiment: Dose-response OMFP phosphatase assay, HePTP H237A mutant; assay type: biochemical; conditions: read-out: IC50 HePTP H237A
# T4 sequence (P35236 22-360 H258A limits assumed): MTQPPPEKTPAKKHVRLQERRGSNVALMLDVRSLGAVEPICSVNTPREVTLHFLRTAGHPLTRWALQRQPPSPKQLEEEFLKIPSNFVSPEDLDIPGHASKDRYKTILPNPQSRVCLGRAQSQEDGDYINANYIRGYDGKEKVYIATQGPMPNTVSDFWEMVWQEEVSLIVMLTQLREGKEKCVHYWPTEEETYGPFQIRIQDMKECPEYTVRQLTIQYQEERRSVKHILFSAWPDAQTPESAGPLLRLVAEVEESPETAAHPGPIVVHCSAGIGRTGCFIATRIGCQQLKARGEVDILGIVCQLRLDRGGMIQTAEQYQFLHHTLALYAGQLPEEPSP
# Sequence of LAR (P10586 30-1907, species assumed): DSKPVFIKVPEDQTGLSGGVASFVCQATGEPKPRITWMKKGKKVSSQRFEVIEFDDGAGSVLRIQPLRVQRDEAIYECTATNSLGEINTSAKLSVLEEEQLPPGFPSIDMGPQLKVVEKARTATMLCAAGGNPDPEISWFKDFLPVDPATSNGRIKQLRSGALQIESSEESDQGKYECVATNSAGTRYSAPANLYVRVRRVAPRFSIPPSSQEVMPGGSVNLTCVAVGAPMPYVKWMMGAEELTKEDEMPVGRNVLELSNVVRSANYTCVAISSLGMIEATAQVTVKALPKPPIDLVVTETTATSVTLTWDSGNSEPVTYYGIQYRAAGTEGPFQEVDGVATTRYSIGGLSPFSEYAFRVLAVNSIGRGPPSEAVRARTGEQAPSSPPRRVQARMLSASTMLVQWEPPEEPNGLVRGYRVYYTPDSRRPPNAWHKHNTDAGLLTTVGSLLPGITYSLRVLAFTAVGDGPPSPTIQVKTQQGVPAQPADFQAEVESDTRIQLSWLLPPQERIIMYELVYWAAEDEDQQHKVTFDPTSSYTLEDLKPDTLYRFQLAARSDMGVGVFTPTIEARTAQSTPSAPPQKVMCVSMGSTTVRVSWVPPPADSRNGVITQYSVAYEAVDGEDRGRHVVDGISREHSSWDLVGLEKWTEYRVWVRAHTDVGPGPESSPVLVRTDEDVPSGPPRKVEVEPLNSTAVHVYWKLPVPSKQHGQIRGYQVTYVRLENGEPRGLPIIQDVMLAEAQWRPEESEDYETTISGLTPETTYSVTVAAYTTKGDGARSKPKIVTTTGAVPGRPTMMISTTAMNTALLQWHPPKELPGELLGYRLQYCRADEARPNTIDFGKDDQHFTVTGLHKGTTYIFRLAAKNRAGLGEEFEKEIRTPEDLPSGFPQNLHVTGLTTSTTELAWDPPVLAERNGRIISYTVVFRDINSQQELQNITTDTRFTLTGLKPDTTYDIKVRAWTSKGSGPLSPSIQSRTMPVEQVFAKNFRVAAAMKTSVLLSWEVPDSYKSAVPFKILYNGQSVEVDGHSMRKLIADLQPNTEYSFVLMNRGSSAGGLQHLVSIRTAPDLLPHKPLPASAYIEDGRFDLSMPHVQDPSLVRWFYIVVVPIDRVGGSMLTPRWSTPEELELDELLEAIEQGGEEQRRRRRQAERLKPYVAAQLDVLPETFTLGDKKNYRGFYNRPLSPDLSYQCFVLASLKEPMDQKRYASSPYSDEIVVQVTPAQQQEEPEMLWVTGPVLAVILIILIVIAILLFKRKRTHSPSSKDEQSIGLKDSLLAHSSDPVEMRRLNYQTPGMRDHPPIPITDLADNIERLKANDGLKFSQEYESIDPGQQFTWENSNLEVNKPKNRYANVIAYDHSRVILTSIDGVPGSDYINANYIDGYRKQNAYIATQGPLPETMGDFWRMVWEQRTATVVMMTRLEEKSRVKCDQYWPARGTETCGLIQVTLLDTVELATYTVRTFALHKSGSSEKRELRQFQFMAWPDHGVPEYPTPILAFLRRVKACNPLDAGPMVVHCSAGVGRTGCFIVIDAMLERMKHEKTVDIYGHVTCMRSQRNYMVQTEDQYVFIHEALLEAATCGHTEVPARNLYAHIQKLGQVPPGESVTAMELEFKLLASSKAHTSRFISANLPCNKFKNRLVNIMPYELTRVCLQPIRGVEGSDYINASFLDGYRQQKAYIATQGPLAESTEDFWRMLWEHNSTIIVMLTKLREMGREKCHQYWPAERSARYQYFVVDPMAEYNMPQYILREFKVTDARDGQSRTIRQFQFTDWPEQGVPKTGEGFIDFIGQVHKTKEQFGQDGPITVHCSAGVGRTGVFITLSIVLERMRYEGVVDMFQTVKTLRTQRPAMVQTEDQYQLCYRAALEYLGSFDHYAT
# Sequence of SHP1 (P29350 whole entry): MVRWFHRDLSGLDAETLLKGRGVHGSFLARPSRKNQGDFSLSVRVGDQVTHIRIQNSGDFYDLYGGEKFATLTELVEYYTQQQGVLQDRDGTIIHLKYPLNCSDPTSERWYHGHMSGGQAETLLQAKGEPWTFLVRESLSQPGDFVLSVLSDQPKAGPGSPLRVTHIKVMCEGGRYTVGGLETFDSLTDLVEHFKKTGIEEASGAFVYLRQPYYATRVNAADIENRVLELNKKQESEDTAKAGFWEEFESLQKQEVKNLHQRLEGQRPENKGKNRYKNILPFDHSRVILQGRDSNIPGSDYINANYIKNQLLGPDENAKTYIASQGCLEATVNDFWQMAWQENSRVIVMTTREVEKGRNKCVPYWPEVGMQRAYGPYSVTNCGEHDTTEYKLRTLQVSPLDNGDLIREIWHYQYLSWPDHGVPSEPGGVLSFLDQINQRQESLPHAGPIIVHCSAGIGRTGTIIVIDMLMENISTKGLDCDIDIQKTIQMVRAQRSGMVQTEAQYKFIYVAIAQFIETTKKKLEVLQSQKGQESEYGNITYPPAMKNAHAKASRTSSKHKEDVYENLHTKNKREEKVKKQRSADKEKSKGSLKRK
smiles,measurement,setting,value
O=C(O)c1ccccc1-c1ccc(/C=c2\sc3nc4cc(Br)cnc4n3c2=O)o1 [Compound 1],serum concentration (peak),"[1]; 20 min, 3 mg/kg",1240 ± 170 nM and 1240 nM
same,serum concentration,[1]; 2 h,18 ± 10 nM
same,IC50,STEP,6300 nM
same,IC50,SHP1,2500 nM
same,blood-brain-barrier crossing,Tissue concentration; i.p.,does not appear to cross the BBB
same,concentration in the spleen tissue,Tissue concentration; i.p.,< 500 nM
same,compound in cerebellum,"Tissue concentration; i.p. 3 or 5 mg/kg, 3 h",could not be detected
same,compound in brain tissue,"Tissue concentration; i.p. 3 or 5 mg/kg, 3 h, detection limit ~1 nM",could not be detected
same,concentration in splenocytes,"Tissue concentration; i.p., 6 h after injection",265 ± 119 nM
same,time-dependent inhibition of HePTP (progress curves),HePTP; progress curves linear over 98 min at different concentrations,no time-dependent inhibition
same,IC50,"HePTP; read-out: IC50 HePTP, OMFP substrate",210 nM
same,IC50,LYP,1900 nM
same,AKT phosphorylation levels,[2],no change
same,phospho-HePTP (pS23) levels,[2],No changes
same,IC50,LAR,73000 nM
same,IC50,HePTP H237A mutant,2800 nM
